From ChEMBL document CHEMBL3286167 (J Med Chem, 2014)

Columns and labels:
[1] = target: T1, Neurotensin receptor type 2 (Rattus norvegicus, UniProt Q63384); assay: Displacement of [125I]NT at rat NTS2 overexpressed in CHOK1 cells after 30 mins by gamma counting; type: cell-based, CHO-K1
T1 sequence (Q63384 whole entry): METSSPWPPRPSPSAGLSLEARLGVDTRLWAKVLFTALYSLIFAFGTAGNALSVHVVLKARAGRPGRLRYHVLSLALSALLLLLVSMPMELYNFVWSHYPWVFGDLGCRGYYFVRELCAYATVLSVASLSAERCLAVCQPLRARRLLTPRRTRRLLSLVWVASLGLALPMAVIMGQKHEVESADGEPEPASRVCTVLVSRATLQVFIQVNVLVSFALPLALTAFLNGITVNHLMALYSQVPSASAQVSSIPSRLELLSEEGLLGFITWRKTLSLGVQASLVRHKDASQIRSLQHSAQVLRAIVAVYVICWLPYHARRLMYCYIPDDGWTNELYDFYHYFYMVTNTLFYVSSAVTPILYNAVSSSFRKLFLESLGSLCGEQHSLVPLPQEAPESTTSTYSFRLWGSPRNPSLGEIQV

[2] = target: T1, Neurotensin receptor type 2; assay: Agonist activity at rat NTS2 stably expressed in CHOK1 cells assessed as induction of calcium release by FLIPR assay; type: functional, cell-based, CHO-K1
[3] = target: T2, Neurotensin receptor type 2 (Rattus norvegicus) (UniProt Q63384); assay: Agonist activity at rat NTS2 stably expressed in CHOK1 cells assessed as induction of calcium release by FLIPR assay relative to SR142948a; type: functional, cell-based; details: CHO-K1
T2 sequence (whole entry): T1 sequence (Q63384 whole entry)
Procedure, shortened: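 Rat NTS2 expressed in CHO-k1 cells, plated at 25000/well the day before the assay. Cells were loaded with Calcium 5 dye (1:20 in HBSS, 20 mM HEPES, 2.5 mM probenecid, pH 7.4) for 45 min at 37 °C, then pretreated with 10% DMSO added 1:10. Full-log compound dilutions were read on FLIPR Tetra every second for 100 s. Emax is expressed as % of the full-agonist standard; EC50 from a three-parameter logistic fit; at least three experiments in duplicate.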

[4] = target: Neurotensin receptor type 1 (Rattus norvegicus) (UniProt P20789); assay: Antagonist activity at rat NTS1 stably expressed in CHOK1 cells assessed as inhibition of NT-induced calcium release by FLIPR assay; type: functional, cell-based; details: CHO-K1
Procedure, shortened: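 Rat NTS1 CHO-k1 cells, plated at 30000/well on the assay day. Cells were loaded with Calcium 5 dye (1:40 in HBSS, 20 mM HEPES, 2.5 mM probenecid, pH 7.4) for 45 min at 37 °C, then preincubated with compound for 15 min. […] Fluorescence (ex 485/em 525 nm) read for 60 s on FlexStation II; three-parameter logistic fit; at least three experiments in duplicate.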

[5] = target: Neurotensin receptor type 1 (Rattus norvegicus, UniProt P20789); assay: Agonist activity at rat NTS1 stably expressed in CHOK1 cells assessed as induction of calcium release by FLIPR assay; type: functional, cell-based; details: cho-k1
Chain of Neurotensin receptor type 1 (P20789 whole entry): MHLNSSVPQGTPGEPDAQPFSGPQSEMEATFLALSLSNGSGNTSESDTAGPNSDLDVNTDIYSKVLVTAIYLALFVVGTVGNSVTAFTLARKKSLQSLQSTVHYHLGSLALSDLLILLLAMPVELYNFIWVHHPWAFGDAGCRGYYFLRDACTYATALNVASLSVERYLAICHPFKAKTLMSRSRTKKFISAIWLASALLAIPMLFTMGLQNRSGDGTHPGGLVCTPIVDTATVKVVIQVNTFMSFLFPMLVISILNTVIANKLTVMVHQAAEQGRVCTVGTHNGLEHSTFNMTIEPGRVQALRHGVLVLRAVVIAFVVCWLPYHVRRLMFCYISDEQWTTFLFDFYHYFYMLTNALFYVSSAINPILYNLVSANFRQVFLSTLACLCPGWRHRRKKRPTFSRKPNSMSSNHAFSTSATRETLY

Chain of Neurotensin receptor type 1 (Rattus norvegicus) (P20789 whole entry): as above

## CCc1c(C(=O)N[C@H](C(=O)O)C2CCCCC2)nn(-c2ccnc3cc(Cl)ccc23)c1-c1c(OC)cccc1OC
[1]
  Ki: 1180 nM
[2]; read-out: EC50
  EC50: 94 nM
[3]
  Emax: 15%

## COc1ccc(OC)c(-c2cc(C(=O)N[C@H](C(=O)O)C3CCCCC3)nn2-c2ccnc3cc(Cl)ccc23)c1
[4]
  Ke: 1280 nM
[3]
  Emax: 19%

## O=C(N[C@H](C(=O)O)C1CCCCC1)c1cc(-c2c(F)cccc2F)n(-c2ccnc3cc(Cl)ccc23)n1
[3]
  Emax: 15%

## COc1cccc(OC)c1-c1cc(C(=O)N[C@H](C(=O)O)C2CCCCC2)nn1-c1ccnc2cc(Cl)ccc12
[4]
  Ke: 23 nM
[3]
  Emax: 86%

## COc1cccc(OC)c1-c1cc(C(=O)NC2(C(=O)O)CCCCCC2)nn1-c1ccnc2cc(Cl)ccc12
[4]
  Ke: 42 nM
[3]
  Emax: 89%

## COc1ccccc1-c1cc(C(=O)N[C@H](C(=O)O)C2CCCCC2)nn1-c1cccc2ccccc12
[4]
  Ke: 1400 nM
[3]
  Emax: 18%

## COc1cccc(OC)c1-c1cc(C(=O)NC2C3CC4CC(C3)CC2C4)nn1-c1ccnc2cc(Cl)ccc12 (configuration not stated)
[2]; cho-k1
  EC50: Not Active

## COc1cccc(OC)c1-c1cc(C(=O)NC2(C(=O)O)CCCCC2)nn1-c1cccc2ccccc12
[4]
  Ke: 230 nM
[3]
  Emax: 35%

## COc1cccc(OC)c1-c1cc(C(=O)NC2(C(=O)O)C3CC4CC(C3)CC2C4)nn1-c1ccnc2cc(Cl)ccc12 (configuration not stated) [REMINERTANT]
[1]
  Ki: 62 nM
[2]; read-out: EC50
  EC50: 120 nM
[3]
  Emax: 100%

## COc1ccccc1-c1cc(C(=O)N[C@H](C(=O)O)C2CCCCC2)nn1-c1ccnc2cc(Cl)ccc12
[4]
  Ke: 1680 nM
[3]
  Emax: 25%

## COc1cccc(OC)c1-c1cc(C(=O)NC2(C(=O)O)CCCC2)nn1-c1ccnc2cc(Cl)ccc12
[4]
  Ke: 222 nM
[3]
  Emax: 76%

## COc1cccc(OC)c1-c1cc(C(=O)NC2(C(=O)O)C3CC4CC(C3)CC2C4)nn1-c1ccc(F)cc1 (configuration not stated)
[4]
  Ke: 191 nM
[3]
  Emax: 34%

## COc1cccc(OC)c1-c1cc(C(=O)NC2(C(=O)O)CCCCC2)nn1-c1ccc(F)cc1
[3]
  Emax: 15%

## COc1cccc(OC)c1-c1cc(C(=O)N[C@H](C(=O)O)C2CCCCC2)nn1-c1ccc(F)cc1
[4]
  Ke: 3340 nM
[3]
  Emax: 22%

## COc1cccc(OC)c1-c1cc(C(=O)N[C@H](C(=O)O)C2CCCCC2)nn1-c1cccc2ccccc12
[4]
  Ke: 58 nM
[3]
  Emax: 45%

## COc1ccccc1-c1cc(C(=O)NC2(C(=O)O)CCCCC2)nn1-c1cccc2ccccc12
[4]
  Ke: 7380 nM
[3]
  Emax: 18%

## COc1cccc(OC)c1-c1cc(C(=O)NC2(C(=O)O)C3CC4CC(C3)CC2C4)nn1-c1ccc(C(=O)N(C)CCCN(C)C)cc1C(C)C (configuration not stated)
[1]
  Ki: 6 nM
[2]; read-out: EC50
  EC50: 20 nM
[3]
  Emax: 100%

## COc1cccc(OC)c1-c1cc(C(=O)NC2(C(=O)O)CCCCC2)nn1-c1ccnc2cc(Cl)ccc12
[4]
  Ke: 157 nM
[3]
  Emax: 78%

## COc1ccc(-c2cc(C(=O)N[C@H](C(=O)O)C3CCCCC3)nn2-c2ccnc3cc(Cl)ccc23)c(OC)c1
[3]
  Emax: 12%

## CC[C@H](C)[C@H](NC(=O)[C@H](Cc1ccc(O)cc1)NC(=O)[C@@H]1CCCN1C(=O)[C@H](CCCN=C(N)N)NC(=O)[C@@H](N)CCCN=C(N)N)C(=O)N[C@@H](CC(C)C)C(=O)O
[2]; cho-k1
  EC50: Not Active

## COc1ccccc1-c1cc(C(=O)NC2(C(=O)O)CCCCC2)nn1-c1ccnc2cc(Cl)ccc12
[4]
  Ke: 4550 nM
[3]
  Emax: 35%

## C[C@@H]1CN([C@H]2CC[C@](C#N)(c3ccc(F)cc3)CC2)CC[C@]1(C(=O)O)c1ccccc1 [LEVOCABASTINE]
[5]
  EC50: Not Active
[3]
  Emax: 16%
